Columns and labels:
[1] = tested on: ctf3-2A cells; assay: Spot assay, growth of mutant strains under chemical stress; assay type: cell-based, yeast; conditions: 10-fold serial dilutions, 30°C, 2 or 3 d; effects modest
How it was run: (§1)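 Strains were built by lithium acetate integration of PCR products and verified by sequencing or PCR. Cells were grown in YPD to OD600 ~1 and diluted to OD600 0.2. 10-fold serial dilutions in sterile water, 5 µl each, were spotted on YPD or YPD with hydroxyurea at indicated concentrations. Plates were incubated 2 or 3 d at 30°C, then imaged.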

[2] = tested on: cells lacking both Ulp2–kinetochore interactions (KIM-Ctf3 and SIM-SUMO); assay: Growth under chemical stress, cells lacking both Ulp2–kinetochore interactions; assay type: cell-based, yeast; conditions: KIM-Ctf3 and SIM-SUMO interactions both absent
How it was run: as §1

[3] = tested on: ctf3-2A ulp2–SIM-3A double mutant cells; assay: Spot assay, growth of mutant strains under chemical stress; assay type: cell-based, yeast; conditions: 10-fold serial dilutions, 30°C, 2 or 3 d
How it was run: as §1

[4] = tested on: ulp2–KIM-3A and ctf3-2A cells; assay: as above; assay type: cell-based, yeast; conditions: YPD + hydroxyurea; 10-fold dilution series
How it was run: as §1

[5] = tested on: Ctf3-2A (Ctf3–R594A,K596A); assay: GST pulldown with Ctf3-2A; assay type: binding, yeast; conditions: Fig. S2 A, 20 mM Tris, pH 8.5, 150 mM NaCl
[6] = tested on: Ctf3; assay: GST-Ulp2-KIM pulldown from yeast cell extracts, Ctf3; assay type: binding; conditions: immobilized GST-Ulp2-KIM as bait; anti–Protein A blot
[7] = target: T1, Ctf3 complex (Ctf3, Mcm16, Mcm22) (yeast, UniProt Q12748;Q12262;P47167); assay: fluorescence polarisation
[8] = target: T1, Ctf3 complex (Ctf3, Mcm16, Mcm22); assay: pull-down

T1 sequence (Q12748 whole entry, chain 1 of 3): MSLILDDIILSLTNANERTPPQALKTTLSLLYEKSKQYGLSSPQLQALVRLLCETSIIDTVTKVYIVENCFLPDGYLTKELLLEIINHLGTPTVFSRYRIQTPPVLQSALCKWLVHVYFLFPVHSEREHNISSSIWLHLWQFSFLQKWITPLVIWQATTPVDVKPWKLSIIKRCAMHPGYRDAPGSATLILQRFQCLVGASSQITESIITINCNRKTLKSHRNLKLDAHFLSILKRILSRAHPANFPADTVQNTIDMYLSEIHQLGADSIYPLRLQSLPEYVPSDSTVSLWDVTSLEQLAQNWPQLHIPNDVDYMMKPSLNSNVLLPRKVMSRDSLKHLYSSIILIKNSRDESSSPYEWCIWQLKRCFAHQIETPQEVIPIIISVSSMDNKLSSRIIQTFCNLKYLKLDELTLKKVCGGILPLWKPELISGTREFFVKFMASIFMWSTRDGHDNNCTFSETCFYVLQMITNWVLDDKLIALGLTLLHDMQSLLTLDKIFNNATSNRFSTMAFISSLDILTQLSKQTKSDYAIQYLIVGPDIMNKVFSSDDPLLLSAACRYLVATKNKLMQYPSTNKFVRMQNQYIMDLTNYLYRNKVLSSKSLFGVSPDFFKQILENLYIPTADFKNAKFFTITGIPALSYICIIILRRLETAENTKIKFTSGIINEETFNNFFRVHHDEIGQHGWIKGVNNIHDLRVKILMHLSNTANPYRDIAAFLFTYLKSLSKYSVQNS
T1 sequence (Q12262 whole entry, chain 2 of 3): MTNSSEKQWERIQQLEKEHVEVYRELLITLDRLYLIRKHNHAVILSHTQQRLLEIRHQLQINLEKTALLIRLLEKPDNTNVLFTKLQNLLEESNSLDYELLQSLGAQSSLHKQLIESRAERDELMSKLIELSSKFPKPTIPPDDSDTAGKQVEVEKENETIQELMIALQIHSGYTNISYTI
T1 sequence (P47167 whole entry, chain 3 of 3): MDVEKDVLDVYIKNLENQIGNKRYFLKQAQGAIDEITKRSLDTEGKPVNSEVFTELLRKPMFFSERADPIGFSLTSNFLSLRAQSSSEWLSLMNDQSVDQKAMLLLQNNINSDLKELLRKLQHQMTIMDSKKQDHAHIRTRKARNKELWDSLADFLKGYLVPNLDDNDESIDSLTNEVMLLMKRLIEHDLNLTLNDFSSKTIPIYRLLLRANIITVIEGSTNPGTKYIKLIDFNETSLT

## CCCCNC(=O)n1c(NC(=O)OC)nc2ccccc21 [benomyl]
[1]
  sensitivity of ctf3-2A cells: sensitizes cells to hydroxyurea and benomyl
[2]
  viability/sensitivity of cells lacking both Ulp2–kinetochore interactions: Compromised viability
[3]
  sensitivity of ctf3-2A ulp2–SIM-3A double mutant cells: pronounced

## NC(=O)NO [hydroxyurea]
[1]
  sensitivity of ctf3-2A cells: sensitizes cells to hydroxyurea
[4]
  sensitivity of ulp2–KIM-3A and ctf3-2A cells: elevated sensitivity
[2]
  viability/sensitivity of cells lacking both Ulp2–kinetochore interactions: much more sensitive
[3]
  sensitivity of ctf3-2A ulp2–SIM-3A double mutant cells: pronounced

B1: GST-Ulp2-KIM: GST fusion of the Ulp2 kinetochore interaction motif (KIM) (protein)
chain: MSARKRKFNSLKPLDTLNSSRASSPRSSASLPPKRYNTFRKDPKIVDHLNNASTKDFLPVLSMNSESKRQIELSDNDVDNNDEGEGVNSGCSDQDFEPLQSSPLKRHSSLKSTSNGLLFQMSNNLGNGSPEPAVASTSPNGSIISTKLNLNGQFSCVDSKTLRIYRHKAPCIMTFVSDHNHPKFSLYFQQSVIYNSQVNLLDDVELIILDKKNSFMAIILKDLKKVKMILDVNNSSININTNILIWSTASSASNKKIKSIKRFLLMSYSSSIKVEILDHKEQILERLKHLIHPISSSSPSLNMERAINSTKNAFDSLRLKKTKLSTNDDESPQIHTHFLSNKPHGLQSLTKRTRIASLGKKEHSISVPKSNISPSDFYNTNGTETLQSHAVSQLRRSNRFKDVSDPANSNSNSEFDDATTEFETPELFKPSLCYKFNDGSSYTITNQDFKCLFNKDWVNDSILDFFTKFYIESSIEKSIIKREQVHLMSSFFYTKLISNPADYYSNVKKWVNNTDLFSKKYVVIPINISYHWFSCIITNLDAILDFHQNKDKNDAINSDEISINNPLVNILTFDSLRQTHSREIDPIKEFLISYALDKYSIQLDKTQIKMKTCPVPQQPNMSDCGVHVILNIRKFFENPVETIDVWKNSKIKSKHFTAKMINKYFDKNERNSARKNLRHTLKLLQLNYISYLKKENLYEEVMQMEEKKSTNINNNENYDDDDEEIQIIENIDQSSKDNNAQLTSEPPCSRSSSISTTEREPTELHNSVVRQPTGEIITDNEDPVRAASPETASVSPPIRHNILKSSSPFISESANETEQEEFTSPYFGRPSLKTRAKQFEGVSSPIKNDQALSSTHDIMMPSPKPKRIYPSKKIPQLSSHVQSLSTDSMERQSSPNNTNIVISDTEQDSRLGVNSESKNTSGIVNRDDSDVNLIGSSLPNVAEKNHDNTQESNGNNDSLGKILQNVDKELNEKLVDIDDVAFSSPTRGIPRTSATSKGSNAQLLSNYGDENNQSQDSVWDEGRDNPILLEDEDP
[5]
  Ulp2–KIM interaction with Ctf3-2A in pulldown: Ctf3-2A does not support the Ulp2–KIM interaction

B2: Ulp2: nuclear enzyme that removes SUMO chains from modified substrates; in pulldown represented by GST-Ulp2-KIM bait (protein, UniProt P40537 1-1034, looked up)
Ubiquitin-like-specific …: B1 chain
[6]
  pulldown of Ctf3 from yeast cell extract: Ctf3, but not Ctf3-2A, binds Ulp2

B3: FITC-Ulp2-KIM peptide (Ulp2-927-937) (peptide)
peptide: DDSDVNLIGSS
modifications: FITC-AHA on the N-terminus (FITC-AHA-DDSDVNLIGSS)
[7]
  Kd: ~900 nM

B4: GST-Ulp2-927-937 N932A (peptide)
chain: DDSDVALIGSS
[8]
  binding result: binds

B5: GST-Ulp2-927-937 (peptide)
chain: DDSDVNLIGSS
[8]
  binding result: binds

B6: GST-Ulp2-KIM 1DA-1 (Ulp2-D927A) (peptide)
chain: ADSDVNLIGSS
[8]
  binding result: binds
